Source: publication PMC3841333 (Theranostics, 2013)

Assays:
tumors = conditions: cited from earlier work
PC-3 prostate tumors = conditions: xenografted PC-3 model; cited from earlier work
U87MG gliomas = conditions: xenografted U87MG model; cited from earlier work
[1] = tested on: pre-clinical tumor models; conditions: variety of pre-clinical tumor models; cited from earlier work
[2] = tested on: VEGF and PDGF receptor families; conditions: in vitro; cited from earlier work
MDA-MB-435 tumors = assay: Tumor immunohistochemistry; type: in vivo, athymic nude mice
How it was run: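 Fat-pad MDA-MB-435 tumors came from mice given vehicle or oral test compound (12.5 mg/kg twice daily) and were harvested on days -1, 1, 4 and 11. Frozen 5 μm OCT sections were fixed in ice-cold acetone (10 min) and blocked in 10% goat serum (30 min). They were stained 1 h with hamster anti-integrin β3 and rat anti-CD31 (1:100), then Cy3/FITC secondaries (1:100), and read by fluorescence microscopy. H&E sections were examined for blood vessels.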

integrin αvβ3 = assay: ^99mTc-3P-RGD2 SPECT/CT tumor uptake during linifanib therapy, MDA-MB-435 model; type: in vivo, athymic nude mice
How it was run: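 Size-matched groups (n = 5; mean tumor 180 ± 90 mm3) of female nude mice with fat-pad MDA-MB-435 tumors received vehicle (0.15% HPMC, 2% ethanol, 5% Tween 80, 20% PEG400, 73% saline) or test compound at 12.5 mg/kg orally twice daily (>8 h apart) from day 0. Radiotracer (>95% radiochemical purity, in saline) was given i.v. Multi-pinhole SPECT/CT on days -1, 1, 4 and 11 was quantified as %ID and %ID/cm3.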

tumor = conditions: 2 days after sunitinib therapy; cited from earlier work
integrin αvβ3 and αvβ5 = conditions: low concentrations; cited from earlier work
[3] = 12.5 mg/kg orally twice daily, as early as 24 h, SPECT/CT quantification, n = 5

Cc1nc(Nc2ncc(C(=O)Nc3c(C)cccc3Cl)s2)cc(N2CCN(CCO)CC2)n1 [dasatinib]
uptake of ^64Cu-DOTA-RGD in the treated tumors (tumors): significantly reduce

Cc1ccc(F)c(NC(=O)Nc2ccc(-c3cccc4[nH]nc(N)c34)cc2)c1 [linifanib]
tumor volume or tumor uptake of ^99mTc-3P-RGD2 after linifanib treatment (PC-3 prostate tumors): no significant changes
tumor uptake (%ID and %ID/cm^3) and T/M ratios of ^99mTc-3P-RGD2 after linifanib treatment (U87MG gliomas): significant decrease
effect on tumors in vivo [1]: pronounced regression of tumors
phosphorylation of members of VEGF and PDGF receptor families [2]: inhibit the phosphorylation
blood vessel density (MDA-MB-435 tumors; H&E staining of tumor slices, within 24 h after initiation of linifanib therapy): dramatically reduced
integrin αvβ3 on neovasculature (MDA-MB-435 tumors; IHC staining of tumor slices, after 24 h of linifanib therapy): disappeared almost completely
tumor cell integrin αvβ3 expression level (MDA-MB-435 tumors; IHC staining of tumor slices, during the 11-day period of linifanib therapy): decreased steadily
%ID tumor uptake of ^99mTc-3P-RGD2 in linifanib-treated group (integrin αvβ3; [3]): dramatic reduction
%ID/cm^3 tumor uptake of ^99mTc-3P-RGD2 in linifanib-treated group (integrin αvβ3; [3]): dramatic reduction
tumor uptake (%ID and %ID/g) of ^99mTc-3P-RGD2 in linifanib-treated group (integrin αvβ3; over the next 10 days after the first 24 h of linifanib therapy): steady tumor uptake reduction

CCN(CC)CCNC(=O)c1c(C)[nH]c(/C=C2\C(=O)Nc3ccc(F)cc32)c1C [sunitinib]
tumor uptake of [^18F]AH111585 after sunitinib therapy (tumor): significantly reduced

Cilengitide
effect on tumor growth and angiogenesis (integrin αvβ3 and αvβ5): stimulate tumor growth and angiogenesis
